Data taken from the EternaBench riboswitch data.

Experiments:
MS2 coat protein [1] = assay: apparent Kd, MS2 coat protein; higher = weaker binding; RNA-MaP array; tryptophan 2.4 mM where present
In short: (§1)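 Stalled E. coli RNA polymerase transcribed the designs on Illumina sequencing-chip clusters. SNAP-549-labelled MS2 coat protein was titrated from 0.7 or 1.5 nM, doubling to 3 µM, without and then with constant ligand, in 100 mM Tris-HCl pH 7.5, 80 mM KCl, 4 mM MgCl2, BSA, DTT, yeast tRNA and Tween-20. Per-cluster binding curves were fitted to green signal normalised to red-channel RNA signal and control-cluster median Fmax. The apparent Kd is the median of the filtered fits.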

MS2 coat protein [2] = assay: apparent Kd, MS2 coat protein; higher = weaker binding; RNA-MaP array; theophylline 2 mM where present
In short: as §1

[3] = designed as: OFF switch for tryptophan, no ligand
[4] = ligand present: tryptophan, designed as: OFF switch for tryptophan
[5] = designed as: ON switch for tryptophan, no ligand
[6] = ligand present: tryptophan, designed as: ON switch for tryptophan
[7] = designed as: OFF switch for theophylline, no ligand
[8] = ligand present: theophylline, designed as: OFF switch for theophylline
[9] = designed as: ON switch for theophylline, no ligand
[10] = ligand present: theophylline, designed as: ON switch for theophylline

“ACAUGAGGAUCACCCAUGUGAAGCAGGGUACGAGGACCGGUACGGCCGCCACUCGAACAUUAUAACGAGUGAAUGGCAACGAUGU” was tested, and the “apparent Kd” value (MS2 coat protein [1]; [3]) was 11.9 nM and the “apparent Kd” value (MS2 coat protein [1]; [4]) was 14.2 nM.

For “UGUCAGCGAAAGUUGACAUGUCUUACCGGUCGAGGACCGGUACGGCCGCCACUCGAUCACUCGCACAUGAGGAUCACCCAUGUCG”, the “apparent Kd” value (MS2 coat protein [1]; [5]) was 12.4 nM and the “apparent Kd” value (MS2 coat protein [1]; [6]) was 11.7 nM.

For “CUCAUCCACGCGGCCGCCACUAUAUUGUGGUGUGAGUGUGACGUAUUACAUGAGGAUCACCCAUGUAGGACCGGGCGUGGAUGAG”, the “apparent Kd” value (MS2 coat protein [1]; [3]) was 34.6 nM and the “apparent Kd” value (MS2 coat protein [1]; [4]) was 308 nM.

For “AACUUCGCAUAGGAAAACUAUGUGAAGAAUCGAGGACCGGUACGGCCGCCACUCGUCCUCAACAUGAGGAUCACCCAUGUAAUAA”, the “apparent Kd” value (MS2 coat protein [1]; [3]) was 18.9 nM and the “apparent Kd” value (MS2 coat protein [1]; [4]) was 34.8 nM.

“ACCUGCGUUUGAUUCUAUCAGACGCAGGUUCGAGGACCGGUACGGCCGCCACUCGGACAUGAGGAUCACCCAUGUUUGACAUGGG” was tested, and the “apparent Kd” value (MS2 coat protein [1]; [3]) was 64.5 nM and the “apparent Kd” value (MS2 coat protein [1]; [4]) was 211 nM.

“GUCCUCAUGACGGCCGCCACUAAACAUGAGGAUCACCCAUGUAAUGAUCCAUUAAAUGAUAAUAGUAGGACCGGGUCAAAAUAAA” was tested, and the “apparent Kd” value (MS2 coat protein [1]; [5]) was 477 nM and the “apparent Kd” value (MS2 coat protein [1]; [6]) was 669 nM.

In the case of “UUCGUAUUGUCGGCCGCCACUGCAACAUGAGGAUCACCCAUGUAAAUUUGGGAGUAGUUAUAUUACAGGACCGGGACAAUAGUAA”, the “apparent Kd” value (MS2 coat protein [1]; [3]) is reported as 102 nM and the “apparent Kd” value (MS2 coat protein [1]; [4]) is reported as 139 nM.

“GGGAGGUAGGCGGCCGCCACUGAUUUUCAUAUAUAUAUAACAUGAGGAUCACCCAUGUAGAUAUGCAGGACCGGGCCUGUUUUUU” was tested, and the “apparent Kd” value (MS2 coat protein [1]; [5]) was 23.9 nM and the “apparent Kd” value (MS2 coat protein [1]; [6]) was 19.3 nM.

With “AUACAUGAGGAUCACCCAUGUGAUGGCCGGCGAGGACCGGUACGGCCGCCACUCGUGAUCCGUCCUGAAAGCAAAGCUCUCAACA” the “apparent Kd” value (MS2 coat protein [1]; [5]) was 47.2 nM and the “apparent Kd” value (MS2 coat protein [1]; [6]) was 91.2 nM.

In the case of “AAUAUAAUAGACUCGUUUUAGUAUUUGGAACGAGGACCGGUACGGCCGCCACUCGUGAUUUACAUGAGGAUCACCCAUGUUAGCA”, the “apparent Kd” value (MS2 coat protein [1]; [5]) is reported as 14.7 nM and the “apparent Kd” value (MS2 coat protein [1]; [6]) is reported as 13.1 nM.

For “AGACAUGAGGAUCACCCAUGUAGUAUGGAUACCAGAUCCAGAUUUAUCCCUUGGCAGCUGUGGUACAGCGUUGCAUCGCUCCUAG”, the “apparent Kd” value (MS2 coat protein [2]; [7]) was 32.3 nM and the “apparent Kd” value (MS2 coat protein [2]; [8]) was 34.5 nM.

For “UGACAUUGCUGCGAUACCAGACAUGAGGAUCACCCAUGUACCAAGGUAAAGAAAUAACGUGUCCCUUGGCAGCGCAGCAAUGUCU”, the “apparent Kd” value (MS2 coat protein [2]; [7]) was 9.91 nM and the “apparent Kd” value (MS2 coat protein [2]; [8]) was 91.1 nM.

For “UCUUUCUAUGUAGAUACCAGCAUGUUAUCUUUCUUUUGACAUGAGGAUCACCCAUGUAAAUGCCCUUGGCAGCUACAUUUUCUUU”, the “apparent Kd” value (MS2 coat protein [2]; [9]) was 21.4 nM and the “apparent Kd” value (MS2 coat protein [2]; [10]) was 15.4 nM.

“AGCGUAUAGACGGAUACCAGCGCCAAUUAACAUGAGGAUCACCCAUGUAGUGUGGGUGGACGCCCUUGGCAGCCGAGUAUAGGUA” was tested, and the “apparent Kd” value (MS2 coat protein [2]; [7]) was 97.8 nM and the “apparent Kd” value (MS2 coat protein [2]; [8]) was 284 nM.

In the case of “AGGAAACAACAUGAGGAUCACCCAUGUGAUACCAGUAUCAAAAGAUACCCUUGGCAGCACACAUGACAUGAGGAUCACCCAUGUA”, the “apparent Kd” value (MS2 coat protein [2]; [9]) is reported as 41.4 nM and the “apparent Kd” value (MS2 coat protein [2]; [10]) is reported as 84.4 nM.

“GCACUACAUGAGGAUCACCCAUGUGCAGAUACCAGAGGUGUAUGCCUCCCUUGGCAGCUGAGUAGCUCUGGAGGCCUAUUGGUUU” was tested, and the “apparent Kd” value (MS2 coat protein [2]; [9]) was 15 nM and the “apparent Kd” value (MS2 coat protein [2]; [10]) was 19.1 nM.

“UAUAUAUAUAUUGAUACCAGCAGAGAAAACGUUUAUCCUAACAUGAGGAUCACCCAUGUAUGCCCUUGGCAGCGGUAUAUAUAUA” was tested, and the “apparent Kd” value (MS2 coat protein [2]; [7]) was 25.7 nM and the “apparent Kd” value (MS2 coat protein [2]; [8]) was 38 nM.

For “GAGCUGAUGUAGAAAUUUUAUUUAUGAGAUACCAGUACAGAAAUGUACCCUUGGCAGCUCAUUUUUACAUGAGGAUCACCCAUGU”, the “apparent Kd” value (MS2 coat protein [2]; [7]) was 12.5 nM and the “apparent Kd” value (MS2 coat protein [2]; [8]) was 13.8 nM.

For “UUUGCACAUGAGGAUCACCCAUGUACAGAUACCAGCCUCAUCUACGGCCCUUGGCAGCUGAGAUAAUGGUGACGUGAUGGGCUUU”, the “apparent Kd” value (MS2 coat protein [2]; [7]) was 14 nM and the “apparent Kd” value (MS2 coat protein [2]; [8]) was 26.3 nM.

In the case of “UUCUGGACCCGUGAUACCAGAGACAUGAGGAUCACCCAUGUACAUGAGGAUCACCCAUGUCUCCCUUGGCAGCACUGCAGGGAGC”, the “apparent Kd” value (MS2 coat protein [2]; [7]) is reported as 115 nM and the “apparent Kd” value (MS2 coat protein [2]; [8]) is reported as 875 nM.

“GAUGAACUAUUUGAUACCAGACUACAUGAGGAUCACCCAUGUGAGUUUAUACUUCUGUCAGUCCCUUGGCAGCAAAUAGUUUAUC” was tested, and the “apparent Kd” value (MS2 coat protein [2]; [7]) was 19.2 nM and the “apparent Kd” value (MS2 coat protein [2]; [8]) was 123 nM.

“ACCUACACGGAGACGUGUAGGAGUAAUGAUACCAGCAUGGAGACAUGCCCUUGGCAGCGUUACAUGAGGAUCACCCAUGUGGUGC” was tested, and the “apparent Kd” value (MS2 coat protein [2]; [7]) was 21.1 nM and the “apparent Kd” value (MS2 coat protein [2]; [8]) was 483 nM.

For “UAAAUAAUCUGGGUGUAGGUAAUAACAGAUACCAGCCAGAUAACUGGCCCUUGGCAGCUGAUAACAUGAGGAUCACCCAUGUAAA”, the “apparent Kd” value (MS2 coat protein [2]; [9]) was 80.5 nM and the “apparent Kd” value (MS2 coat protein [2]; [10]) was 224 nM.

For “UAAAAUAAAAGGGUGAAGGUAUAAACAGAUACCAGCCAGAUAACUGGCCCUUGGCAGCUGAAUGACAUGAGGAUCACCCAUGUCU”, the “apparent Kd” value (MS2 coat protein [2]; [9]) was 12 nM and the “apparent Kd” value (MS2 coat protein [2]; [10]) was 33.3 nM.

With “UGUAACAUGAGGAUCACCCAUGUGAGUGAUACCAGAUAAGUAGUAGUCCCUUGGCAGCAUAUUGGGCGAGUGUAUAGUCUAUACG” the “apparent Kd” value (MS2 coat protein [2]; [9]) was 157 nM and the “apparent Kd” value (MS2 coat protein [2]; [10]) was 179 nM.

In the case of “CAUAUUGUAACUGAUACCAGUGUACUGACAUGAGGAUCACCCAUGUUGGGUUUUGUUGUACACCCUUGGCAGCAGAAUCAAUAUG”, the “apparent Kd” value (MS2 coat protein [2]; [7]) is reported as 68.7 nM and the “apparent Kd” value (MS2 coat protein [2]; [8]) is reported as 89.2 nM.
